The text below walks through data of PMC8167812 (Cell reports, 2021).

The test system of test [1] is TetR-Clr4 at tetO. As to the kind of experiment: ChIP analysis of TetR-Clr4 release from tetO after tetracycline addition. Format: cell-based, fission yeast (S. pombe). The settings on record: tetracycline 10 μM.
The target of test [2] is Clr4-SET (Schizosaccharomyces pombe, UniProt O60016). As to the kind of experiment: Thermal shift assay, Clr4-SET. It counts as binding, fission yeast (S. pombe). As to conditions: without peptide, SYPRO orange, Figure S3C. The method, boiled down:
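Clr4 SET domain (residues 190–490) was expressed in Rosetta E. coli and purified on Talon resin. Protein at 3 μM was mixed with 150 μM SAM in 50 mM Tris pH 8.0, 1 mM EDTA and 0.5 mM DTT, held 10 min at room temperature then 10 min on ice. SYPRO orange was added and the sample ramped 25–99 °C in 1 °C steps over 75 min. Curves were min–max normalised; samples were run in duplicate.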

Some results are limits rather than exact numbers.

Sequence of Clr4-SET (O60016 190-490): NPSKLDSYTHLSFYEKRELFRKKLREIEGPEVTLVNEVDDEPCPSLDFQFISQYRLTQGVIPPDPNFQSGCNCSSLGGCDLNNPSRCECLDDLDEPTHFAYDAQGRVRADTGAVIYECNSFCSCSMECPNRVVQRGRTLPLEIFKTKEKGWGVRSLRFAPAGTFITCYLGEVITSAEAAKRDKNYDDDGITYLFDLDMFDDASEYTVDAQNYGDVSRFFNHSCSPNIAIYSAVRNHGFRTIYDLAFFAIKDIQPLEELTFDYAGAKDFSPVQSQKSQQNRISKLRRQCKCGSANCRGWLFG

As for `CN(C)[C@@H]1C(O)=C(C(N)=O)C(=O)[C@@]2(O)C(O)=C3C(=O)c4c(O)cccc4[C@@](C)(O)[C@H]3C[C@@H]12` [tetracycline], the “release of TetR-Clr4 from tetO” value in test [1] (hht3-K9M cells, samples at 5, 10, and 20 minutes) is “a delay in the release of TetR-Clr4”. For the same compound, the “time in which most TetR-Clr4 is released from tetO” value in test [1] (30°C, ChIP-qPCR normalized to act1+) is recorded as at most 5 min.
As for `C[S+](CC[C@H](N)C(=O)[O-])C[C@H]1O[C@@H](n2cnc3c(N)ncnc32)[C@H](O)[C@@H]1O` (stereo partly drawn) [SAM, S-adenosyl-methionine], the “thermal stability of Clr4 on addition of SAM alone” value in test [2] was “greater thermal stability of Clr4”.
